Bioassay records deposited in PubChem by several laboratories.
m5-HT2A agonist: mouse Htr2a agonists via beta-arrestin recruitment, primary screen, cell-based, luminescence; hit rate 0.66% among 360,000; 5-hydroxytryptamine receptor 2A (Mus musculus), P35363; AID 624169, 2012; CHO-K1 mHTR2A beta-arrestin complementation; percent of 30 µM serotonin response; activation, % at 7.6 µM;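 active means activation above a run cutoff, the mean activation of all tested compounds plus 3 SD, cut at about 14% in these data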;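 further: 0% = plate median of compound wells and 100% = 30 µM serotonin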
TAAR1 ag: human TAAR1 agonists, primary screen, Fluo-8 calcium fluorescence, CHO RD-HGA16 cells | hit rate 0.99% among 360,000 | AID 624467, 2012 | vehicle wells 0%, saturating PEA agonist 100% | Trace amine-associated receptor 1 (Homo sapiens), Q96RJ0 | activation, % at 3 µM;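 active means activation above the mean activation of all test compounds in the run plus 3 SD, cut at about 38% in these data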
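Assay system – CHO-derived RD-HGA16 cells with stable Gα16 and human TAAR1 · Compound dosing – one-point dosing at 3 µM (nominal) · Incubation – 17-24 h seeding, 75 min 37 °C dye, 30 min RT · Measured by – kinetic Fluo-8 calcium fluorescence · Control set – DMSO vehicle as 0%, PEA at EC100 as 100% · Repeats – single well for each compound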
TAAR1 antag: human TAAR1 antagonists, primary screen, Fluo-8 calcium fluorescence, CHO RD-HGA16 cells; Trace amine-associated receptor 1 (Homo sapiens), Q96RJ0; antagonist; inhibition, % at 3 µM; hit rate 1.5% among 360,000;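 active means inhibition above a per-plate cutoff, the mean inhibition of test compounds on that plate plus 3 SD, cut at about 49% in these data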;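 further: 0% = DMSO plus EC80 beta-PEA response and 100% = DMSO alone without agonist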
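Material: RD-HGA16 CHO cells with stable hTAAR1 and Gα16; Dosing: single nominal final test compound concentration of 3 µM; Schedule: seeding 17-24 h prior, 75-min 37 °C, 30-min RT dye loading; Detection: kinetic Fluo-8 calcium fluorescence measurement; Measure: % inhibition from peak post-agonist over basal fluorescence ratio; Benchmarks: vehicle and agonist controls.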
B2AR ag: beta2AR agonists driving receptor internalization, primary screen, cell-based, FAP fluorogen, flow cytometry. Beta-2 adrenergic receptor (Homo sapiens), P07550. Am2.2-beta2AR cells. hit rate 0.43% among 340,000. response, % (no concentration beside the values). AID 504454, 2011;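 active means response above a set limit, near 3 SD of response in nonfluorescent compounds, cut at about 42% in these data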
Target sequence (P07550 whole entry, looked up): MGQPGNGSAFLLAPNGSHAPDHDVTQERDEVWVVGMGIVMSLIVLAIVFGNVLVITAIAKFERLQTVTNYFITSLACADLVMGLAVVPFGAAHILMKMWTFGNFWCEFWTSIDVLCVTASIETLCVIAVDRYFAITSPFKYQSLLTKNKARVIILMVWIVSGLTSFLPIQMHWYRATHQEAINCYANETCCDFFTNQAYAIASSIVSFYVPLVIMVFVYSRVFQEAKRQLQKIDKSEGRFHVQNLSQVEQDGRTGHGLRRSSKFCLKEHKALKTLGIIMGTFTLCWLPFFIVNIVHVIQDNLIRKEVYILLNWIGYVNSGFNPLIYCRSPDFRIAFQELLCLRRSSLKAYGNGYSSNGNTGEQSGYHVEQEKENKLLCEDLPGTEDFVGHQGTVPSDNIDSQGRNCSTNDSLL
MC4R barr agon: MC4R agonists recruiting beta-arrestin, primary screen, cell-based, luminescence, agonist arm of biased-ligand search | Melanocortin receptor 4 (Homo sapiens), P32245 | U2OS MC4R beta-arrestin complementation; percent of melanotan II response, DMSO zero | activation, % at 8.9 µM | hit rate 0.98% among 360,000;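 active means activation above a per-plate cutoff, the mean activation of sample wells on that plate plus 3 SD, cut at about 8% in these data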
Target sequence (P32245 whole entry, looked up): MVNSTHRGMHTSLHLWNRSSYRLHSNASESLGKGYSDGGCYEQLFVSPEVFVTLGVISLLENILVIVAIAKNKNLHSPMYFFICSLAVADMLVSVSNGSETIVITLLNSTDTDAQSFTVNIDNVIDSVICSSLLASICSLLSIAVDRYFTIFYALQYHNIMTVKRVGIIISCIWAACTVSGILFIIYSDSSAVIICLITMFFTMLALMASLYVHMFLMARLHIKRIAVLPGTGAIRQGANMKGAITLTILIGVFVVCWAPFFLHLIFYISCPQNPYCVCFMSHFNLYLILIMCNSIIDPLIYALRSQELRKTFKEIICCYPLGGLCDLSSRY
MC4R antagonist: MC4R antagonists of cAMP signaling, primary screen, cell-based, TR-FRET, antagonist arm of biased-ligand search; Melanocortin receptor 4 (Homo sapiens), P32245; MC4R-expressing cells, MTII-stimulated cAMP, LANCE TR-FRET; inhibition, % at 6.5 µM; hit rate 0.48% among 360,000; AID 540295, 2011;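 active means inhibition above its plate's cutoff, the mean of tested wells on that plate plus 3 SD, cut at about 29% in these data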;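 further: 0% = Melanotan II alone and 100% = Melanotan II plus saturating MCL0020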
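System – human MC4R-expressing U2OS cells · Also added – Melanotan II · Dosing – one concentration, 6.5 µM nominal · Timing – 30-min compound, 1-h challenge, 1-h detection, room temperature · Measured by – Eu-cAMP/anti-cAMP TR-FRET, emission 671 nm · Replicates – singlicate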
U2OS cAMP counter: nonselective cAMP signaling inhibitors, parental cells, counter-screen for MC4R biased antagonist project, cell-based, TR-FRET, U2OS, forskolin, triplicate | LANCE TR-FRET | hit rate 26% among 1,600 | shares compounds with MC4R antagonist | inhibition, % at 6.5 µM | AID 602193, 2012;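 active means mean inhibition over triplicates above the low-control well mean plus 3 SD, set per campaign, cut at about 13% in these data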;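 further: signal is single emission at 671 nm which falls as cellular cAMP rises; 0% = forskolin-stimulated wells and 100% = buffer without forskolin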
MC4R cAMP antag: MC4R cAMP antagonists, retest, confirmation, cell-based, TR-FRET. shares compounds with MC4R antagonist. MC4R-expressing cells, MTII-stimulated cAMP. inhibition, % at 6.5 µM. hit rate 27% among 1,600. AID 602195, 2012; in the data active means inhibition above about 29%;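 further: 0% = agonist stimulated wells alone and 100% = agonist stimulated wells plus saturating reference antagonist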
Starred values were filed as active, the others as inactive; . = not tested or not shown. Most compounds without a hit are left out; they make up all but 4.3% or so of the library.

SMILES | m5-HT2A agonist | TAAR1 ag | TAAR1 antag | B2AR ag | MC4R barr agon | MC4R antagonist | U2OS cAMP counter | MC4R cAMP antag
COc1cc2c(cc1OC)C(c1cc(Br)c(OC)c(OC)c1)CC(=O)N2 (centres undefined) | 0 | 5 | 1 | -1 | -1 | 3 | . | .
CCOC(=O)c1ccc(N/C=C/C(=O)C(C)(C)C)cc1 | 3 | 11 | -3 | -2 | 2 | 30* | 0 | 0
NS(=O)(=O)c1cc(C(=O)OCC(=O)N2CCc3ccccc3C2)ccc1Cl | 1 | 3 | -5 | 6 | 2 | 4 | . | .
C=CCn1c(Sc2ncc([N+](=O)[O-])s2)n[nH]c1=O | -7 | 5 | -12 | 33 | -2 | 43* | 30* | 31*
Cc1nn(CC(=O)Nc2ccccn2)c(C)c1Br | 2 | 1 | 7 | -9 | 2 | 32* | 2 | -1
Cc1ccc(C(=O)N=c2sccn2C)o1 | 5 | 2 | -18 | -2 | -3 | 13 | . | .
CCOc1ccc(NC(=O)CCN2C(=O)c3cccc([N+](=O)[O-])c3C2=O)cc1 | 2 | 0 | -3 | -1 | 1 | 33* | 10 | 18
COc1ccc(Cl)cc1N(CC(=O)N1CCCCCC1)S(C)(=O)=O | -6 | 0 | -21 | 1 | -1 | -4 | . | .
C/C=C(/C)C(=O)OC(C)(C)[C@@H]1Cc2c(ccc3ccc(=O)oc23)O1 | -9 | 7 | 10 | -7 | 2 | -3 | . | .
COc1ccccc1CNC(=O)C(C)Sc1ccsc1[N+](=O)[O-] (centres undefined) | 6 | 0 | -11 | -3 | -1 | 30* | 0 | -5
Cc1ccc([N+](=O)[O-])cc1N=Nc1c(C)[nH]n(C(N)=S)c1=O | 4 | 3 | -14 | 3 | -1 | 17 | . | .
c1ccc(COc2ccc(-c3cc4nc(NCCN5CCOCC5)ccn4n3)cc2)cc1 | -6 | 14 | 48 | . | 2 | 33* | 3 | 20
O=C(COC(=O)C(Cc1ccccc1)NC(=O)c1cccs1)NCc1ccccc1 (centres undefined) | 6 | 4 | 16 | 21 | 2 | 30* | 8 | 21
COc1ccc(-n2cccc2/C=C2\C(=N)N3N=C(C(C)C)SC3=NC2=O)cc1 | 8 | 9 | 6 | -8 | -2 | 47* | 1 | 8
Cc1cccc(CS(=O)(=O)c2ncc(Cl)c(C(=O)NCc3ccccc3)n2)c1 | -10 | -1 | -3 | 0 | -5 | 52* | 27* | 57*
O=C(Nc1ccccc1-c1ccccc1)c1ccc(Cl)c([N+](=O)[O-])c1 | 3 | 2 | -19 | 28 | 0 | 56* | 31* | 74*
CCCCn1c(N)c(N(CCC(C)C)C(=O)CCCc2nc3ccccc3s2)c(=O)[nH]c1=O | 0 | 0 | -29 | -7 | -2 | 30* | 4 | 15
C=CCN1C(=O)CSc2ccc(C(=O)NCc3ccco3)cc21 | 0 | 7 | 23 | -7 | -2 | 9 | . | .
Cc1ccc(NC(=O)CCNC(=O)c2ccc(Br)cc2)cc1S(=O)(=O)N1CCOCC1 | 3 | 1 | -8 | 6 | 4 | 15 | . | .
COC(=O)[C@]12C[C@H](CC(=O)N3CCCCC3)C(=O)N(Cc3ccccc3)C1=C[C@H](C(C)(C)C)O[C@@H]2C | . | -1 | -11 | . | . | . | . | .
CC(=O)N1CCN(c2cc(-c3ccccc3)nc3cc(-c4cccc(Cl)c4)nn23)CC1 | 4 | 0 | 16 | . | 5 | 41* | 1 | 8
O=C1N/C(=N/N=C/c2ccco2)SC1Cc1ccccc1 (centres undefined) | 2 | 0 | -16 | -6 | -2 | 7 | . | .
COC(=O)[C@]12C[C@H](CC(=O)N3CCSCC3)C(=O)N(Cc3ccc4c(c3)OCO4)C1=C[C@H](COCc1ccccc1)O[C@@H]2C | . | 0 | -7 | . | . | . | . | .
COc1ccc(OC(=O)N2C/C(=C/c3ccccc3)C(=O)/C(=C\c3ccccc3)C2)cc1 | 5 | 0 | -8 | 24 | -1 | 33* | 15* | 10
O=C(NCc1ccc2c(c1)OCO2)c1nc(Cn2ccc([N+](=O)[O-])n2)no1 | 6 | 1 | -7 | -3 | -1 | 31* | -2 | -7
SMILES | m5-HT2A agonist | TAAR1 ag | TAAR1 antag | B2AR ag | MC4R barr agon | MC4R antagonist | U2OS cAMP counter | MC4R cAMP antag
CCOC(=O)CN(C(=O)CNC(=O)c1ccco1)C(C(=O)NC1CCCCC1)c1cccnc1 (centres undefined) | 5 | 10 | -1 | 0 | 1 | 10 | . | .
COc1ccc(/C=C2\SC(=O)N(CCC(=O)Nc3ccccc3)C2=O)cc1OC | -1 | 0 | 4 | 10 | -3 | 10 | . | .
Cc1ccc(-c2csc(N3CCN(c4cc5c(cc4Cl)nc(-c4ccncc4)n5CCN4CCCCC4)CC3)n2)cc1 | -7 | 0 | 7 | 36 | 0 | 0 | . | .
O=C(CS(=O)c1ccc(C(F)(F)F)cc1[N+](=O)[O-])Oc1ccc(Cl)cc1 (centres undefined) | 1 | 6 | 13 | 12 | 3 | 33* | 9 | 28
CC(=O)Nc1ccc(S(=O)(=O)N(C)C2CCN(C)CC2)cc1 | -3 | -1 | 2 | 2 | 0 | 3 | . | .
COc1ccc(OC)c(/C=N/NC(=O)c2c(C)nc3ccc(C)cn23)c1 | 7 | -2 | 7 | 1 | 0 | 1 | . | .
Cn1ccsc1=NC(=O)c1ccc(S(C)(=O)=O)c([N+](=O)[O-])c1 | 5 | 2 | 1 | 1 | -4 | 33* | 7 | 31*
CCOC(=O)Cc1cc(=O)n2[nH]cc(-c3ccc(Cl)cc3)c2n1 | -1 | -1 | 8 | 4 | -1 | 30* | 1 | 3
COc1ccc(S(=O)(=O)N[C@@H](C)C(=O)OCC(=O)Nc2cc3oc4ccccc4c3cc2OC)cc1 | 11 | 6 | 16 | 19 | 1 | 35* | 23* | 39*
CS(=O)(=O)c1ccc(-n2nnc3ccccc32)c([N+](=O)[O-])c1 | 1 | -2 | -9 | -3 | -2 | 0 | . | .
COc1ccc(NS(=O)(=O)c2cccc(C(=O)NNC(=O)CNC(=O)c3ccco3)c2)cc1 | 1 | 1 | -14 | 5 | 0 | -6 | . | .
